Assay results: publication PMC3546147 (Bioorganic & medicinal chemistry, 2012)

Legend:
KB [1] = experiment: Antiproliferative SRB assay, KB; format: cell-based, human; conditions: positive control
Method in brief: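 Human nasopharyngeal epidermoid carcinoma KB cells, tested in a panel with A-549, P-gp-expressing KBVIN and DU145 lines. Cytotoxicity was read by the sulforhodamine B (SRB) method, with a reference compound run alongside. GI50 is the molar drug concentration causing 50% tumor cell growth inhibition.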

KB [2] = conditions: prior hit; cited from earlier work
A549 = conditions: read-out: GI50, A549, prior hit; cited from earlier work
DU145 = conditions: read-out: GI50, DU145, prior hit; cited from earlier work

Row | GI50 ± SD, KB (KB [1]) | GI50 ± SD, KB (KB [1]; listed as paclitaxel) | Structure (SMILES) | GI50, KB (KB [2]) | GI50 (A549) | GI50 (DU145)
1 | 0.00777 ± 0.00084 µM | 0.008 µM | CC(=O)O[C@H]1C(=O)[C@@]2(C)[C@H]([C@H](OC(=O)c3ccccc3)[C@]3(O)C[C@H](OC(=O)[C@H](O)[C@@H](NC(=O)c4ccccc4)c4ccccc4)C(C)=C1C3(C)C)[C@]1(OC(C)=O)CO[C@@H]1C[C@@H]2O [Paclitaxel] |  |  | 
2 |  |  | COc1ccc(Nc2nc(Cl)ccc2[N+](=O)[O-])cc1 [1a, 6-chloro-N-(4-methoxyphenyl)-3-nitropyridin-2-amine] | 7.19 µM | 13.5 µM | 3.83 µM
